FXIa inh 1536: inhibitors of human coagulation factor XIa; AID 798; purified FXIa, Boc-Glu-Ala-Arg-AMC fluorogenic substrate; inhibition, % at 5 µM; 0.14% of 220,000 active; P03951;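 active = inhibition of at least 40%; inactive = inhibition below 40%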;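 also: fluorescence of freed AMC excited at 355 nm; 0% = enzyme without compound and 100% = no enzyme blank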
m-calpain inh: blocks pig calpain II enzyme activity | 0.37% of 220,000 active | inhibition, % at 16 µM | AID 1236 | purified calpain II, fluorogenic peptide substrate, 30 min;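 active = inhibition above about 50%, limit read from the data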
Thrombin inh: blocks human thrombin protease activity. alpha-thrombin, Boc-VPR-AMC fluorogenic substrate cleavage. 0.26% of 220,000 active. P00734. AID 1046. inhibition, % at 5 µM;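 active = inhibition at or above 40%; inactive = inhibition below 40%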;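 also: 0% = enzyme with no compound and 100% = wells without enzyme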
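System: human alpha-thrombin protein; Compound dosing: one concentration per compound, 5 µM, with 0.2% DMSO; Timing: reaction at room temperature; Technique: AMC fluorescence, 355/460 nm; Controls: enzyme without compound as high, wells lacking enzyme as low.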
hK5 inh: inhibitors of human kallikrein 5 | Q9Y337 | recombinant hK5, fluorogenic AMC substrate cleavage | inhibition, % at 5 µM | 0.59% of 210,000 active | AID 873;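 active = inhibition of 40% or more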;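 also: 0% = enzyme controls without compound and 100% = no-enzyme blanks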
FXIIa inh 1536: factor XIIa (human) inhibition | 0.3% of 220,000 active | inhibition, % at 5 µM | P00748 | purified FXIIa, Boc-QGR-AMC fluorogenic substrate, 2 h; in the data active = inhibition above about 40%;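 also: 0% = enzyme with no compound and 100% = blank without enzyme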
Furin inhibitor: inhibitors of human furin; P09958; purified furin, fluorogenic substrate cleavage; inhibition, % at 20 µM or 30 µM; 0.061% of 220,000 active; AID 463115; in the data active = inhibition above about 25%
Target sequence (P09958 108-714 limits assumed): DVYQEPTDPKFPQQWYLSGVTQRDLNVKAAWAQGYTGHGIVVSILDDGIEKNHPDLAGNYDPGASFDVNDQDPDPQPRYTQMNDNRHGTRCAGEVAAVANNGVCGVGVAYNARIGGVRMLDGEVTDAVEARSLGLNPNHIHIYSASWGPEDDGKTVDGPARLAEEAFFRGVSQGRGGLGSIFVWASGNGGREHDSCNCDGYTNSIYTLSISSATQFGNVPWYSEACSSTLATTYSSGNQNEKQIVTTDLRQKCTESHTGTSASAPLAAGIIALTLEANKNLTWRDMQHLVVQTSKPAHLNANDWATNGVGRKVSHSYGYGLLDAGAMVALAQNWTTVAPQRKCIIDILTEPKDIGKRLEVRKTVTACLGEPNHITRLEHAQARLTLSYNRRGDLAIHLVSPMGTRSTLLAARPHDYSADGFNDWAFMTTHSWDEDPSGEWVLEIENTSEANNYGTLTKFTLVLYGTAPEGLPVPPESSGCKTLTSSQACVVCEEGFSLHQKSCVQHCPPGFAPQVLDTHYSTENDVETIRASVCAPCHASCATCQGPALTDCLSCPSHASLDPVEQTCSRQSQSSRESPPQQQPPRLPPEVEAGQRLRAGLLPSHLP
The depositor's hits bear a star; i = inactive; / = no result given. Shown are actives, neighbours in structure and some others; about 1.4% of the full set was active somewhere.

SMILES	FXIa inh 1536	m-calpain inh	Thrombin inh	hK5 inh	FXIIa inh 1536	Furin inhibitor
Cc1cc(SCC(=O)c2cccs2)nc2c(C)cccc12	-3	4	2	-12	8	0
CC(=O)c1cccc(NC(=O)C(C)OC(=O)CNC(=O)c2ccc(C)s2)c1 (centres undefined)	3	8	2	-3	8	-20
CCOc1ccccc1Nc1nnc(Cc2ccccc2Cl)c(=O)[nH]1	-14	63*	23	-13	-4	-17
CCOC(=O)COc1ccc2c(c1)C(=O)CC(C)(c1cccnc1)O2 (centres undefined)	-30	/	-8	-107	-36	-24
CCOC(=O)c1cccc(NC(=O)C2CCN(S(=O)(=O)c3cccs3)CC2)c1	5	40	4	-9	18	-18
COc1ccc(-c2nnc(SCC(=O)NC(C)c3ccccc3)o2)cc1 (centres undefined)	-3	-24	-9	19	10	-18
O=C(CCNC(=O)c1ccc(Cl)cc1)Nc1ccc(Cl)cc1F	6	-3	1	-22	12	-16
CC1=CC(C)C(/C=N/n2cnnc2)C(C)C1 (centres undefined)	2	19	-7	-16	17	-16
Cc1ccc(NS(=O)(=O)c2cc(C(=O)NCCSC3CCCCC3)ccc2C)cc1	-3	56*	-3	-5	7	-16
COc1ccc(-n2c(C)cc(/C=C3/SC(=S)N(C)C3=O)c2C)cc1	0	-1	1	-2	6	-26
CCN(CC)C(=O)CSc1nc2ccsc2c(=O)n1CCCC(=O)NCCc1ccc(S(N)(=O)=O)cc1	6	26	-13	-3	9	-11
CCOC(=O)c1nnsc1Nc1ccc(C)c(C)c1	4	17	-9	6	10	-23
Cc1ccc(-c2csc(/C=C3\SC(C)C(=O)N3CC(=O)Nc3ccccc3F)n2)cc1 (centres undefined)	-2	67*	-3	1	7	-28
COc1ccc(Oc2c(C)nc(SCC(=O)c3ccc(Cl)cc3)[nH]c2=O)cc1	3	13	2	4	12	-34
CN(NC1OC(=O)c2ccccc21)c1ncc(Cl)cc1C(F)(F)F (centres undefined)	16	17	14	35	107*	11
O=C(CCCN1C(=O)/C(=C/c2ccco2)SC1=S)Nc1cccc(C(=O)O)c1	4	12	-3	0	6	-1
COc1ccc(-c2nn3cnnc3s2)cc1OC	12	-40	45*	129*	18	-18
CSCCC(NC(=O)c1cccc(C)c1)C(=O)OCC(=O)NC(=O)c1cccn1C (centres undefined)	3	19	48*	6	10	-18
Cc1ccc(NC(=O)c2ccc(N/N=C/c3cccc(O)c3)c([N+](=O)[O-])c2)cc1	-2	30	1	10	1	-8
CC(c1ccccc1)N1C(=O)C2C3C=CC(C4CC34)C2C1=O (centres undefined)	2	23	-4	7	14	-22
COC(=O)CC(NS(=O)(=O)c1cccs1)c1cccc2ccccc12 (centres undefined)	-13	60*	6	-20	5	-20
CS(=O)(=O)N(CC(=O)NCC1CCCO1)c1cc(Cl)ccc1Cl (centres undefined)	23	-9	4	-13	27	-19
O=C1CC(O)(C(F)F)Oc2ccc3ccccc3c21 (centres undefined)	-5	i	3	-1	16	-29
Cc1nc(-c2cnn(-c3ccccc3)c2)c2cc(C)oc2n1	16	-195	67*	4	29	-31
COc1ccc(C(=O)NCC(C)(C)SCc2c(C)cc(C)cc2C)cc1	-14	56*	16	-11	2	-23
SMILES	FXIa inh 1536	m-calpain inh	Thrombin inh	hK5 inh	FXIIa inh 1536	Furin inhibitor
C=CCn1c(SCc2ccccc2)nnc1-c1cccnc1	-12	-13	1	-36	8	-27
CCn1ncc(C2=NOC(C(=O)NCc3ccccc3)C2)c1C (centres undefined)	2	20	18	45*	16	-18
CCCN1C=CC(=C/C=C(\C#N)C(=O)OCC)C=C1	3	18	-18	3	0	-14
Cc1ccc(SCCNC(=O)/C=C/c2ccc([N+](=O)[O-])cc2)cc1	-16	33	-8	-22	-1	1
COC(=O)Cc1c(C)nc2nc(-c3ccc(C)cc3)[nH]n2c1=O	8	5	0	6	40*	-10
Cc1c(C(=O)N2CCC(C)CC2)sc2ncnc(N3CCN(c4ccccc4)CC3)c12	-12	63*	5	-20	-8	-11
COc1ccc(CCCc2n[nH]c(=S)o2)cc1C	2	-1	-1	6	13	-26
Cc1[nH]c2ccccc2c1NC(=O)CN1CCN(C(=O)c2ccco2)CC1	38	18	35	20	59*	-8
CNC(=O)c1c(Br)cnn1-c1ccc(C)cc1	-4	-6	-7	/	9	-17
O=C(CN1CCCc2ccccc21)N/N=C/c1ccccc1O	-2	-16	-3	-37	8	-13
Cc1nn(C)c(C)c1/C=C(/C(=O)C(C)(C)C)n1cncn1	-2	9	-3	-1	3	-28
O=C(O)CCC(=O)Nc1nnc(C(F)(F)F)s1	-1	-32	6	43*	3	-15
Cn1cc2c(=O)n(/N=C/c3ccccc3)cnc2n1	23	8	1	-23	23	-14
O=C(CCC(=O)N1CCN(S(=O)(=O)c2ccc(Cl)cc2)CC1)Nc1cccc(Br)c1	13	83*	1	-23	16	-24
O=C1c2ccccc2C(=O)c2c1cccc2N1CCCC1	7	51*	-4	-7	9	-16
CC12CCC(C(=O)NC(c3ccccc3)c3ccccc3)(OC1=O)C2(C)C (centres undefined)	12	8	13	37	55*	-15
O=C1C2CCCN2C(=S)N1Cc1ccccc1 (centres undefined)	-1	31	-7	-3	-1	-19
Cc1ccc(S(=O)(=O)N2CCN(CC(=O)N/N=C\c3cccnc3)CC2)cc1	11	34	11	41*	6	-19
O=C(CCn1c(=O)sc2ccccc21)NCc1cccs1	1	4	-4	-3	10	3
CC(Sc1nnc(-c2cc3ccccc3o2)n1-c1ccccc1)C(=O)O (centres undefined)	-11	35	47*	-16	-1	-6
CO/N=C(\N)c1nonc1N	58*	8	17	22	25	-10
CC1CCN(S(=O)(=O)c2cccc(C(=O)Oc3ccc([N+](=O)[O-])cc3)c2)CC1	20	20	22	24	22	-9
COc1ccc(N(CC(=O)NC2CCCC2)C(=O)c2csnn2)cc1	-1	-3	-2	-9	8	-19
CSC(SC)=C(C(C)=O)C(=O)c1ccc(C)cc1	28	-3	-1	17	7	-6
CCc1nccn1C(=O)c1cnn2c(C(F)F)cc(-c3ccccc3)nc12	11	-151	76*	2	16	-4
